According to ChEMBL document CHEMBL1145495, “Polyamine effects on antibiotic susceptibility in bacteria” (2007):
≈ marks a conversion by molar mass, not a printed value.

How the values were obtained:
[1] = system: Staphylococcus aureus; assay: Antibacterial activity against Staphylococcus aureus ATCC 3556 after 14 to 16 hrs by broth dilution method; assay type: functional
[2] = system: Staphylococcus aureus; assay: Antibacterial activity against Staphylococcus aureus Mu50 after 14 to 16 hrs by broth dilution method; assay type: functional
[3] = system: Staphylococcus aureus; assay: Antibacterial activity against Staphylococcus aureus N315 after 14 to 16 hrs by broth dilution method; assay type: functional
How it was run: (§1)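 CLSI broth dilution in cation-adjusted Mueller-Hinton broth with serial twofold dilutions, with or without spermine or spermidine added. Overnight cultures were diluted in saline to OD600 0.1–0.12, and about 10^5 CFU were inoculated. Incubation was 14–16 h at 37°C. MIC was confirmed in three independent experiments. E. coli acrA mutants were tested with 1 mM spermine; P. aeruginosa isolates with 1 mM spermine or 20 mM spermidine.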

[4] = system: Salmonella typhimurium; assay: Antibacterial activity against Salmonella enterica serovar Typhimurium LT2 after 14 to 16 hrs by broth dilution method; assay type: functional, Salmonella enterica subsp. enterica serovar Typhimurium
[5] = system: Escherichia coli; assay: Antibacterial activity against Escherichia coli C921-61 after 14 to 16 hrs by broth dilution method; assay type: functional
[6] = system: Escherichia coli; assay: Antibacterial activity against Escherichia coli K10 after 14 to 16 hrs by broth dilution method; assay type: functional
[7] = system: Escherichia coli; assay: Antibacterial activity against Escherichia coli K12 after 14 to 16 hrs by broth dilution method; assay type: functional
[8] = system: Pseudomonas aeruginosa; assay: Antibacterial activity against streptomycin-resistant Pseudomonas aeruginosa DK100 after 14 to 16 hrs by broth dilution method; assay type: functional; how it was run: as §1
[9] = system: Pseudomonas aeruginosa; assay: Antibacterial activity against Pseudomonas aeruginosa DK101 containing pAU48 expressing oprD after 14 to 16 hrs by broth dilution method; assay type: functional
[10] = system: Pseudomonas aeruginosa; assay: Antibacterial activity against streptomycin and gentamycin-resistant Pseudomonas aeruginosa DK101 containing oprD mutant after 14 to 16 hrs by broth dilution method; assay type: functional; how it was run: as §1
[11] = system: Escherichia coli; assay: Antibacterial activity against Escherichia coli W4573 assessed as inhibition of AcrAB efflux pump after 14 to 16 hrs by broth dilution method; assay type: functional
[12] = system: Escherichia coli; assay: Antibacterial activity against Escherichia coli N43 acrA mutant assessed as inhibition of AcrAB efflux pump after 14 to 16 hrs by broth dilution method; assay type: functional; how it was run: as §1
[13] = system: Escherichia coli; assay: Antibacterial activity against Escherichia coli N818 delta acrA mutant assessed as inhibition of AcrAB efflux pump after 14 to 16 hrs by broth dilution method; assay type: functional; how it was run: as §1
[14] = system: Pseudomonas aeruginosa; assay: Antibacterial activity against Pseudomonas aeruginosa T2095 after 14 to 16 hrs by broth dilution method; assay type: functional
[15] = system: Pseudomonas aeruginosa; assay: Antibacterial activity against Pseudomonas aeruginosa H4563 after 14 to 16 hrs by broth dilution method; assay type: functional
[16] = system: Pseudomonas aeruginosa; assay: Antibacterial activity against Pseudomonas aeruginosa M38100A after 14 to 16 hrs by broth dilution method; assay type: functional
[17] = system: Pseudomonas aeruginosa; assay: Antibacterial activity against Pseudomonas aeruginosa T5177 after 14 to 16 hrs by broth dilution method; assay type: functional; how it was run: as §1
[18] = system: Pseudomonas aeruginosa; assay: Antibacterial activity against Pseudomonas aeruginosa F66336 after 14 to 16 hrs by broth dilution method; assay type: functional
[19] = system: Pseudomonas aeruginosa; assay: Antibacterial activity against Pseudomonas aeruginosa M37310 after 14 to 16 hrs by broth dilution method; assay type: functional
[20] = system: Pseudomonas aeruginosa; assay: Antibacterial activity against Pseudomonas aeruginosa M38100B after 14 to 16 hrs by broth dilution method; assay type: functional
[21] = system: Pseudomonas aeruginosa; assay: Antibacterial activity against Pseudomonas aeruginosa M22152 after 14 to 16 hrs by broth dilution method; assay type: functional; how it was run: as §1
[22] = system: Pseudomonas aeruginosa; assay: Antibacterial activity against Pseudomonas aeruginosa T15464 after 14 to 16 hrs by broth dilution method; assay type: functional; how it was run: as §1
[23] = system: Pseudomonas aeruginosa; assay: Antibacterial activity against Pseudomonas aeruginosa F4980 after 14 to 16 hrs by broth dilution method; assay type: functional; how it was run: as §1
[24] = system: Pseudomonas aeruginosa; assay: Antibacterial activity against Pseudomonas aeruginosa PAO1 after 14 to 16 hrs by broth dilution method; assay type: functional
[25] = system: Pseudomonas aeruginosa; assay: Antibacterial activity against Pseudomonas aeruginosa T6268 after 14 to 16 hrs by broth dilution method; assay type: functional

Molecule	MIC [1]	MIC [2]	MIC [3]	MIC [4]	MIC [5]	MIC [6]	MIC [7]	other results
Cc1onc(-c2ccccc2Cl)c1C(=O)N[C@@H]1C(=O)N2[C@@H]1SC(C)(C)[C@@H]2C(=O)O [CLOXACILLIN]	0.12 µg/mL	≥ 512 µg/mL	8 µg/mL					
CC[C@H]1OC(=O)[C@H](C)[C@@H](O[C@H]2C[C@@](C)(OC)[C@@H](O)[C@H](C)O2)[C@H](C)[C@@H](O[C@@H]2O[C@H](C)C[C@H](N(C)C)[C@H]2O)[C@](C)(O)C[C@@H](C)C(=O)[C@H](C)[C@@H](O)[C@]1(C)O [ERYTHROMYCIN]				64 µg/mL	64 µg/mL	64 µg/mL	64 µg/mL	
CC(=O)O[C@H]1C[C@@]2(C)[C@@H](C[C@@H](O)[C@H]3[C@@]4(C)CC[C@@H](O)[C@@H](C)[C@@H]4CC[C@@]32C)/C1=C(\CCC=C(C)C)C(=O)O [FUSIDIC ACID]				> 1020 µg/mL	1020 µg/mL	> 1020 µg/mL	1020 µg/mL	
C[C@@H](O)[C@H]1C(=O)N2C(C(=O)O)=C(SCCNC=N)C[C@H]12 [IMIPENEM ANHYDROUS]								MIC [8]: 4 µg/mL (≈ 13.4 µM); MIC [9]: 0.5 µg/mL (≈ 1.67 µM); MIC [10]: 32 µg/mL (≈ 107 µM)
NC[C@H]1O[C@H](O[C@H]2[C@H](O)[C@@H](O[C@H]3O[C@H](CO)[C@@H](O)[C@H](N)[C@H]3O)[C@H](N)C[C@@H]2N)[C@H](O)[C@@H](O)[C@@H]1O [KANAMYCIN]				4 µg/mL	4 µg/mL	2 µg/mL	4 µg/mL	
CO[C@@H]1[C@@H](OC(N)=O)[C@@H](O)[C@H](Oc2ccc3c(O)c(NC(=O)c4ccc(O)c(CC=C(C)C)c4)c(=O)oc3c2C)OC1(C)C [NOVOBIOCIN]				> 1020 µg/mL	512 µg/mL	> 1020 µg/mL	> 1020 µg/mL	
CC1(C)S[C@@H]2[C@H](NC(=O)Cc3ccccc3)C(=O)N2[C@H]1C(=O)O [PENICILLIN G]	≤ 0.06 µg/mL	32 µg/mL	32 µg/mL	16 µg/mL		64 µg/mL	64 µg/mL	
CCN1CCN(C(=O)N[C@@H](C(=O)N[C@@H]2C(=O)N3[C@@H]2SC(C)(C)[C@@H]3C(=O)O)c2ccccc2)C(=O)C1=O [PIPERACILLIN]	0.5 µg/mL	128 µg/mL	32 µg/mL	4 µg/mL	2 µg/mL	2 µg/mL	2 µg/mL	
CN[C@@H]1[C@H](O)[C@H](NC)[C@H]2O[C@@]3(O)C(=O)C[C@@H](C)O[C@H]3O[C@@H]2[C@H]1O [SPECTINOMYCIN]				32 µg/mL	16 µg/mL	16 µg/mL	16 µg/mL	
NCCCNCCCCNCCCN [SPERMINE]	4 mM	4 mM	4 mM	2 mM	> 16 mM	1 mM	> 16 mM	
CN(C)[C@@H]1C(O)=C(C(N)=O)C(=O)[C@@]2(O)C(O)=C3C(=O)c4c(O)cccc4[C@@](C)(O)[C@H]3C[C@@H]12 [TETRACYCLINE]	0.12 µg/mL	32 µg/mL	0.12 µg/mL	2 µg/mL	2 µg/mL	8 µg/mL	8 µg/mL	MIC [11]: 2 µg/mL (≈ 4.5 µM); MIC [12]: 0.5 µg/mL (≈ 1.13 µM); MIC [13]: 0.5 µg/mL (≈ 1.13 µM)
CC1(C)S[C@@H]2[C@H](NC(=O)[C@H](C(=O)O)c3ccsc3)C(=O)N2[C@H]1C(=O)O [TICARCILLIN]	1 µg/mL	512 µg/mL	32 µg/mL	4 µg/mL	4 µg/mL	8 µg/mL	8 µg/mL	
POLYMYXIN B	64 µg/mL	128 µg/mL	64 µg/mL		0.5 µg/mL	0.5 µg/mL	0.25 µg/mL	MIC [14]: 0.125 µg/mL; MIC [15]: 0.125 µg/mL; MIC [16]: < 0.06 µg/mL; MIC [17]: 0.5 µg/mL; MIC [18]: 0.125 µg/mL; MIC [19]: 0.125 µg/mL; MIC ([4]; Salmonella enterica subsp. enterica serovar Typhimurium): 0.5 µg/mL; MIC [8]: 0.5 µg/mL; MIC [20]: 16 µg/mL; MIC [21]: 0.5 µg/mL; MIC [9]: 0.5 µg/mL; MIC [22]: 0.5 µg/mL; MIC [23]: 0.25 µg/mL; MIC [24]: 1 µg/mL; MIC [25]: 1 µg/mL; MIC [10]: 0.5 µg/mL
